Here are results for four compounds from PubChem BioAssay AID588485 (Southern Research Specialized Biocontainment Screening …, 2011).

“And” between values parts separate entries of the source, which are not always exact repeats. Identical values can stand only once. The source made the active and inactive calls.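 The calls were made as follows: active = CPE inhibition of 50% or more; inactive = the rest.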

A short description of assay [1]: antiviral activity against respiratory syncytial virus – cell-based, synthesized compounds, set 14, dose response (AID 588485). The following applies: HEp-2 RSV Long CPE inhibition, luminescence viability; at 50 µM (top of the series). The essentials: (§1)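 Incubation: 6 days at 37 °C. Assay system: HEp-2 human cells infected with RSV strain Long. Detection: luminescent CPE readout. Repeats: each dose tested in triplicate. Reagent: RSV strain Long virus at MOI 0.45. Control set: cells-only and virus-infected wells. Compound dosing: 8-point twofold dilution series, 0.39 to 50 µM final, 0.5% DMSO.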

The subject of assay [2] is HEp-2 RSV Long CPE inhibition, luminescence viability. Described as above. The essentials: as §1

With `O=C(O)c1ccc(Cn2c(=O)n(Cc3ccc(C(=O)NCC4COC4)cc3)c(=O)c3ccccc32)cc1`, the CPE inhibition in assay [1] is 0.24% (inactive) and 0.09% (inactive).
Consider `CN(C)c1ccc(Cn2c(=O)n(Cc3ccc(C(=O)NCC4COC4)cc3)c(=O)c3ccccc32)cc1`, for which the IC50 in assay [2] is 1250 nM.
Turning to `COCCCNC(=O)c1ccc(Cn2c(=O)c3ccccc3n(Cc3ccc([N+](=O)[O-])cc3)c2=O)cc1`, the half-maximal inhibitory concentration (IC50) in assay [2] was 460 nM.
Still for that read-out and setting: then `CC(C)c1ccc(Cn2c(=O)n(Cc3ccc(C(=O)NCc4ccco4)cc3)c(=O)c3ccccc32)cc1`, with 1350 nM.

The IC50 is the point on the concentration scale where inhibition reaches its midpoint.
